Measurements published in ChEMBL document CHEMBL1153504, “Short-acting 5-(trifluoromethyl)pyrido[4,3-d]pyrimidin-4(3H)-one derivatives as orally-active calcium-sensing receptor antagonists” (Bioorg Med Chem Lett, 2009).
One block for each compound: values may come before it. Active and inactive are the calls of the source. The rule behind the calls is not given here.

Experiments:
[1] = Antagonist activity at human calcium receptor expressed in HEK293 cells assessed as inhibition of extracellular calcium-induced release of intracellular calcium strores into cytosol by FLIPR assay; format: functional, cell-based
[2] = (§1) Terminal half life in Sprague-Dawley rat at 1 mg/kg, iv; format: ADME, organism-based; parameters: dose 1 mg/kg, route intravenous; conditions: Sprague-Dawley, in vivo, read-out: beta t1/2 (converted)
Method in brief: (§2)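 Male Sprague-Dawley rats, n = 2–5. iv dosing in glycerol formal containing 2% DMSO; po dosing as a spray dried dispersion. Plasma compound levels followed for PK parameters.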

[3] = Plasma clearance in Sprague-Dawley rat at 1 mg/kg, iv; format: ADME, organism-based; parameters: dose 1 mg/kg, route intravenous; method in brief: as §2
[4] = (§3) Volume of distribution at steady state in Sprague-Dawley rat at 1 mg/kg, iv; format: ADME, organism-based; parameters: dose 1 mg/kg, route intravenous; conditions: Sprague-Dawley, in vivo, read-out: Vdss; method in brief: as §2
[5] = AUC in Sprague-Dawley rat at 1 mg/kg, iv; format: ADME, organism-based; parameters: dose 1 mg/kg, route intravenous; conditions: plasma; method in brief: as §2
Rattus norvegicus [6] = assay: Induction of bone formation in Sprague-Dawley rat assessed as transient stimulation of PTH level in plasma at dose 10 mg/kg, po on day 1 by ELISA; format: functional, organism-based; parameters: dose 10 mg/kg
Rattus norvegicus [7] = assay: Induction of bone formation in Sprague-Dawley rat assessed as stimulation of PTH level in plasma at 1 mg/kg, iv after 2 mins by ELISA; format: functional
Method in brief: (§4)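 Male Sprague-Dawley rats, n = 5/6, given a single iv or po dose. Plasma PTH 1-84 measured by an ELISA specific for full-length rat PTH 1-84. Earliest sampling at ~2 min; comparison against baseline in vehicle-treated animals.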

[8] = Tmax in Sprague-Dawley rat at 1 mg/kg, iv; format: ADME, organism-based; parameters: dose 1 mg/kg, route intravenous; conditions: in vivo; method in brief: as §2
Rattus norvegicus [9] = species on record: Rattus norvegicus; assay: Ratio of half life for 1-aminobenzotriazole led P450 inactivator pretreated Sprague-Dawley rat to half life for normal Sprague-Dawley rat; format: ADME, organism-based; conditions: in vivo
[10] = Cmax in Sprague-Dawley rat at 1 mg/kg, iv; format: ADME, organism-based; parameters: dose 1 mg/kg, route intravenous; conditions: in vivo; method in brief: as §2
[11] = Plasma clearance in 1-aminobenzotriazole led P450 inactivator pretreated Sprague-Dawley rat at 1 mg/kg, iv; format: ADME, organism-based; parameters: dose 1 mg/kg, route intravenous
Rattus norvegicus [12] = assay: Induction of bone formation in Sprague-Dawley rat assessed as sustained elevation of PTH level in plasma at dose 10 mg/kg, po administered for 5 days measured on day 5 by ELISA; format: functional, organism-based; parameters: dose 10 mg/kg
Rattus norvegicus [13] = assay: Induction of bone formation in Sprague-Dawley rat assessed as transient stimulation of PTH level in plasma at dose 10 mg/kg, po administered for 5 days measured on day 5 by ELISA; format: functional, organism-based; parameters: dose 10 mg/kg
[14] = Cmax in Sprague-Dawley rat at 10 mg/kg, po; format: ADME, organism-based; parameters: dose 10 mg/kg, route oral; conditions: in vivo; method in brief: as §2
Rattus norvegicus [15] = assay: Induction of bone formation in Sprague-Dawley rat assessed as stimulation of PTH level in plasma at dose 10 mg/kg, po by ELISA; format: functional; method in brief: as §4
Rattus norvegicus [16] = species on record: Rattus norvegicus; assay: Ratio of AUC for 1-aminobenzotriazole led P450 inactivator pretreated Sprague-Dawley rat to AUC for normal Sprague-Dawley rat; format: ADME, organism-based; conditions: in vivo
[17] = Half life in human; format: ADME, organism-based; conditions: in vivo
[18] = target: Voltage-gated inwardly rectifying potassium channel KCNH2 (Homo sapiens, UniProt Q12809); assay: Inhibition of human ERG
Sequence of Voltage-gated inwardly rectifying potassium channel KCNH2 (Q12809 whole entry): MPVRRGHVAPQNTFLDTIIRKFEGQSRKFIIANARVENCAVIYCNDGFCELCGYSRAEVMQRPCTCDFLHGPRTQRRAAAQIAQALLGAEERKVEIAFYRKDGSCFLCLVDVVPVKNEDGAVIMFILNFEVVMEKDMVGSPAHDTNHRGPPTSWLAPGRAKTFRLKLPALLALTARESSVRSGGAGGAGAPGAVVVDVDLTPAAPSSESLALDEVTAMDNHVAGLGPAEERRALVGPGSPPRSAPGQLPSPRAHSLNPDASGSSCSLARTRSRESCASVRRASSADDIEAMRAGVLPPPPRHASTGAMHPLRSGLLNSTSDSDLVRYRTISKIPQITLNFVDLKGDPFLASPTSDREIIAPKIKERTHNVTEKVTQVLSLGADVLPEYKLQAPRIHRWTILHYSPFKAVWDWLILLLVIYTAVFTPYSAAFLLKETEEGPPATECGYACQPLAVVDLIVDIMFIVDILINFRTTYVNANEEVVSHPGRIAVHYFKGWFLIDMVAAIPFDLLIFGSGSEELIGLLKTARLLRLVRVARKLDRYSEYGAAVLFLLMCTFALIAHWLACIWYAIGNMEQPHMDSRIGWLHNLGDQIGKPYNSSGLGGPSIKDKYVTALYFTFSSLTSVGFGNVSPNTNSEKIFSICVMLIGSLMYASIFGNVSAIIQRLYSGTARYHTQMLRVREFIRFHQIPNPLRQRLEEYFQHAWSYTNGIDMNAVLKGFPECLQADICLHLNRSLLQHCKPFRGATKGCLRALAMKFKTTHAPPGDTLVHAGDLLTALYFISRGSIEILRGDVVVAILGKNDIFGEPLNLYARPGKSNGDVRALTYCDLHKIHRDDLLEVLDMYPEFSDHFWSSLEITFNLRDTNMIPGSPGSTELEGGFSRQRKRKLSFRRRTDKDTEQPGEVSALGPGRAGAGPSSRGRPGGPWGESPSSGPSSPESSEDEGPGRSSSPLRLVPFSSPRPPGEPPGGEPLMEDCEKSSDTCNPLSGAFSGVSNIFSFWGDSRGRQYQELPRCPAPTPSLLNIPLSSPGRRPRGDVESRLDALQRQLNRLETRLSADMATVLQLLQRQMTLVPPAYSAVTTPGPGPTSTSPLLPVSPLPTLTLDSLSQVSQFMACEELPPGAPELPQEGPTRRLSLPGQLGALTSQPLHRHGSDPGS

Rattus norvegicus [19] = assay: Induction of bone formation in Sprague-Dawley rat assessed as stimulation of PTH level in plasma at 1 mg/kg, iv after 2 mins relative by ELISA to basal level; format: functional; method in brief: as §4
Rattus norvegicus [20] = assay: as §1; format: ADME, organism-based; parameters: dose 1 mg/kg, route intravenous; conditions: in vivo; method in brief: as §2
Rattus norvegicus [21] = assay: as §3; format: ADME, organism-based; parameters: dose 1 mg/kg, route intravenous; conditions: in vivo; method in brief: as §2

Compound: CC(=O)Nc1cccnc1-c1nc2ccnc(C(F)(F)F)c2c(=O)n1[C@H](C)Cc1ccccc1
IC50 [1]: 0.019 µM

Compound: Cc1nccc2nc(-c3ccccc3O)n(CCc3ccccc3)c(=O)c12
IC50 [1]: 2.99 µM

Compound: C[C@H](Cc1ccccc1)n1c(-c2cccc(F)c2O)nc2ccnc(C(F)(F)F)c2c1=O
half-life [2]: 91.8 min
IC50 [1]: 0.025 µM
clearance [3]: 31.6 mL/min/kg
Vd [4]: 3.6 L/kg
AUC [5]: 528 ng·h/mL

Compound: C[C@H](Cc1ccccc1)n1c(-c2ccccc2O)nc2ccnc(C(F)(F)F)c2c1=O
Activity (Rattus norvegicus [6]): Active
Activity (Rattus norvegicus [7]): 921 pg/mL
Tmax [8]: 30 min
Ratio (Rattus norvegicus [9]): 7
Cmax [10]: 125 ng/mL
clearance [11]: 7.8 mL/min/kg
Activity (Rattus norvegicus [12]): inactive
Activity (Rattus norvegicus [13]): Active
half-life [2]: 36 min
IC50 [1]: 0.041 µM
clearance [3]: 32.2 mL/min/kg
Vd [4]: 1.4 L/kg
Cmax [14]: 350 ng/mL
AUC [5]: 518 ng·h/mL
Activity (Rattus norvegicus [15]): 620 pg/mL
Ratio (Rattus norvegicus [16]): 4

Compound: CC(C)Oc1nccc2nc(-c3ccccc3O)n(CCc3ccccc3)c(=O)c12
IC50 [1]: 0.224 µM

Compound: CC(C)(Cc1ccc2ccccc2c1)NC[C@@H](O)COc1cccc(Cl)c1C#N
half-life [17]: 480 min
Activity [18]: Active

Compound: C[C@H](Cc1ccccc1)n1c(-c2cscn2)nc2ccnc(C(F)(F)F)c2c1=O
IC50 [1]: 0.216 µM

Compound: C[C@@H](Cc1ccccc1)n1c(-c2ccccc2O)nc2ccnc(C(F)(F)F)c2c1=O
IC50 [1]: 0.158 µM

Compound: O=c1c2c(Cl)nccc2nc(-c2ccccc2O)n1CCc1ccccc1
IC50 [1]: 0.106 µM

Compound: C[C@H](Cc1ccccc1)n1c(-c2ncccc2C(F)(F)F)nc2ccnc(C(F)(F)F)c2c1=O
Tmax [8]: 78 min
Cmax [10]: 100 ng/mL
beta t1/2 (Rattus norvegicus [20]): 48 min
IC50 [1]: 0.064 µM
Vdss (Rattus norvegicus [21]): 2.9 L/kg
Cmax [14]: 450 ng/mL
AUC [5]: 1200 ng·h/mL

Compound: C[C@H](Cc1ccccc1)n1c(-c2ccccc2Cl)nc2ccnc(C(F)(F)F)c2c1=O
IC50 [1]: 0.152 µM

Compound: O=c1c2c(N3CCCC3)nccc2nc(-c2ccccc2O)n1CCc1ccccc1
IC50 [1]: 5.32 µM

Compound: O=c1c2c(OC3CCC3)nccc2nc(-c2ccccc2O)n1CCc1ccccc1
IC50 [1]: 0.435 µM

The next lines start with results.

IC50 [1]: 0.61 µM
Compound: O=c1c2c(C(F)(F)F)nccc2nc(-c2cccc(F)c2O)n1CCc1ccccc1

IC50 [1]: 1.07 µM
Compound: O=c1c2c(C(F)(F)F)nccc2nc(-c2ccccc2Cl)n1CCc1ccccc1

IC50 [1]: 0.05 µM
Compound: O=c1c2c(C(F)(F)F)nccc2nc(-c2ccccc2O)n1CCc1ccccc1

IC50 [1]: 0.076 µM
Compound: COc1ccccc1CCn1c(-c2ncccc2O)nc2ccnc(C(F)(F)F)c2c1=O

IC50 [1]: 0.226 µM
Compound: Cc1cccnc1-c1nc2ccnc(C(F)(F)F)c2c(=O)n1[C@H](C)Cc1ccccc1

Tmax [8]: 18 min
Cmax [10]: 133 ng/mL
half-life [2]: 234 min
IC50 [1]: 0.008 µM
clearance [3]: 46.5 mL/min/kg
Vd [4]: 8.6 L/kg
Cmax [14]: 165 ng/mL
AUC [5]: 364 ng·h/mL
Compound: C[C@H](Cc1ccc(F)c(F)c1)n1c(-c2ncccc2O)nc2ccnc(C(F)(F)F)c2c1=O
Activity (Rattus norvegicus [6]): Active
Activity (Rattus norvegicus [7]): 1303 pg/mL
fold change (FC) (Rattus norvegicus [19]): 10
Activity (Rattus norvegicus [12]): inactive
Activity (Rattus norvegicus [13]): Active
Activity (Rattus norvegicus [15]): 599 pg/mL

IC50 [1]: 0.132 µM
Compound: O=c1c2c(C(F)(F)F)nccc2nc(-c2ccccc2O)n1CCc1ccccc1F

half-life [2]: 37.2 min
IC50 [1]: 0.036 µM
clearance [3]: 35.9 mL/min/kg
Vd [4]: 3.2 L/kg
AUC [5]: 490 ng·h/mL
Compound: O=c1c2c(C(F)(F)F)nccc2nc(-c2ncccc2O)n1CCC1CCCCC1

IC50 [1]: 0.151 µM
Compound: O=c1c2c(C(F)(F)F)nccc2nc(-c2ncccc2O)n1CCc1ccccc1F

IC50 [1]: 0.656 µM
Compound: O=c1c2c(C(F)(F)F)nccc2nc(-c2cscn2)n1CCc1ccccc1

beta t1/2 (Rattus norvegicus [20]): 57 min
IC50 [1]: 0.079 µM
Vdss (Rattus norvegicus [21]): 6 L/kg
AUC [5]: 810 ng·h/mL
Compound: C[C@H](Cc1ccccc1)n1c(-c2ncccc2Cl)nc2ccnc(C(F)(F)F)c2c1=O

IC50 [1]: 0.022 µM
Compound: C[C@H](Cc1ccccc1)n1c(-c2ncccc2O)nc2ccnc(C(F)(F)F)c2c1=O
